High-throughput results deposited in PubChem BioAssay by several laboratories.
proCasp7 act – activates human procaspase-7, counter-screen for procaspase-3 activators | recombinant procaspase-7, Ac-DEVD-pNA absorbance 405 nm; D23A/D198A/D206A triple mutant, cannot self-cleave; scale: DMSO 0, 5 µM enzyme 100 | activation, % at 8.5 µM | hit rate 0.093% among 330,000 | AID 463210;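 active = percent activation above the screen-wide mean plus 3 SD, cut at about 25% in these data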
Target sequence (P55210 whole entry D23A/D198A/D206A): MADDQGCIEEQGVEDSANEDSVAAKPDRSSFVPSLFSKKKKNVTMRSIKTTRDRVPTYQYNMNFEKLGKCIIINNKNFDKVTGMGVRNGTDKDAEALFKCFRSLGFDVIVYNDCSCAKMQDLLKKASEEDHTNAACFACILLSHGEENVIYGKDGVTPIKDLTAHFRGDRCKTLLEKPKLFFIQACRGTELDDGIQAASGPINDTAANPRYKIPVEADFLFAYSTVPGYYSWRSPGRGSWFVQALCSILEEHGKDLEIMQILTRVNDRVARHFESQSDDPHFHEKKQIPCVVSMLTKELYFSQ
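Detection: p-Nitroaniline absorbance at 405 nm, read at 0 and 120 min; system: Uncleavable procaspase-7 mutant enzyme; evaluation: % activation from two-timepoint absorbance difference, scaled to controls; times: 1 h enzyme–compound preincubation and 2 h substrate reaction, both 25 °C; buffer or medium: Zinc-free HEPES pH 7.4 with 300 mM NaCl, 0.01% Triton X-100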
Neddyl block – blocks human cullin neddylation. P61081+Q13564. TR-FRET cullin neddylation, biochemical. calls only at 25 µM. hit rate 0.58% among 360,000; in the data active = inhibition above about 36%
KLK7 zymogen act – activates the human kallikrein-7 zymogen; P49862; purified proKLK7, EDANS-DABCYL substrate fluorescence; 100% is mature enzyme control, 0% vehicle; activation, % at 7 µM; hit rate 0.9% among 370,000;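 active = activation above the mean of all tested compounds plus 3 SD, computed per campaign excluding outliers beyond control limits, cut at about 13% in these data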
procasp3 activ – activates human procaspase-3; P42574; recombinant procaspase-3 D3A, Ac-DEVD-pNA absorbance 405 nm; activation, % at 8.5 µM; hit rate 0.11% among 330,000; AID 463141;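 active = activation above the mean of all tested compounds plus 3 SD, cut at about 21% in these data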;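 note: 0% = DMSO alone and 100% = DMSO wells spiked with extra 5 µM PC-3 D3A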
Target sequence (P42574 whole entry D9A/D28A/D175A): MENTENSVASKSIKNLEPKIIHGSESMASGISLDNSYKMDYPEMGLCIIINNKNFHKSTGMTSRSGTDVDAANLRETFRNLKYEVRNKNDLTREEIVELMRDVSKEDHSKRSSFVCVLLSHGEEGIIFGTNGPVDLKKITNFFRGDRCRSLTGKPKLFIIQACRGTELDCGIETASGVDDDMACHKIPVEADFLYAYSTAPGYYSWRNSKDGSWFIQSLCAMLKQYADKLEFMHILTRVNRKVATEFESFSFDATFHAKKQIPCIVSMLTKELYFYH
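Test system: Procaspase-3 D3A mutant; medium: Zinc-free HEPES/NaCl buffer with 0.01% Triton X-100 at pH 7.4; reagent: DEVD-pNA substrate; doses: one concentration, 8.5 µM nominal, 0.8% DMSO; times: 1 h preincubation plus 2 h reaction at 25 °C; signal: Epi-absorbance at 405 nm of released p-nitroaniline, 0 and 120 min; replicates: singlicate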
An asterisk follows results filed as active; i = inactive; / = no result shown; + = active, no number. Compounds with a hit are over-represented: about 1.6% of the library has one in this group of screens.

SMILES	proCasp7 act	Neddyl block	KLK7 zymogen act	procasp3 activ
CN1CC=C2C(C#N)=C(N)C(C#N)(C#N)C(CCc3ccccc3)C2C1 (stereo not given)	7.5	/	/	-4.2
CC(C)(C)OC(=O)n1cccc1/C=C1\c2ccccc2C(=O)N1c1ccccc1	/	+	/	/
COc1ccc(/C=C2/SC(=S)N(c3ccc(S(=O)(=O)Nc4nccs4)cc3)C2=O)cc1	-23.7	+	-0.2	-17.8
CNC(=O)c1c(NC(=O)c2ccco2)sc2c1CCCC2	2.3	+	1.3	6.5
CC(C)CCNC(=O)C1CCCN(C(=O)c2ccc3c(c2)NC(=O)CS3)C1 (stereo not given)	/	/	-0.2	/
CCN(CC)CCn1c(SCC(=O)Nc2ccc(F)cc2)nc2c(sc3ccccc32)c1=O	-2.1	/	/	-2.7
COc1ccc2ccccc2c1C=NNC(=O)CN1CCN(Cc2ccccc2)CC1	/	/	0.1	/
Cc1cc(/C=c2\sc3nc4ccccc4n3c2=O)c(C)n1-c1ccc(C(=O)O)cc1	/	+	-0.4	/
Cc1ccccc1NC(=O)/C=C/c1ccc([N+](=O)[O-])s1	7.0	+	/	3.8
O=C(Oc1cc2oc(=O)cc(-c3ccccc3)c2cc1Cl)C1CCCCC1	5.3	/	37.4*	0.8
CC(C)(C)NC(=O)C(c1ccccc1)n1c(=O)c(-c2ccco2)nc2ccccc21 (stereo not given)	/	i	0.6	/
CC(C)C(C(=O)OCC(=O)c1ccccc1)N1C(=O)C2C3C=CC(C3)C2C1=O (stereo not given)	11.9	i	-0.4	7.8
COc1cc(C(=O)Nc2sc3c(c2C(=O)O)CCC3)cc(OC)c1OC	1.2	+	0.6	3.1
O=C(OCC(=O)N1CCN(C(=O)c2ccco2)CC1)c1cc(-c2ccco2)nc2ccccc12	-6.7	+	/	-2.1
Nc1c(C(=O)Nc2ccc3c(c2)OCCO3)nnn1Cc1cccc(Cl)c1	12.4	i	3.0	-10.3
COc1ccccc1CCn1cnc2c3cc(C)ccc3n(C)c2c1=O	4.1	+	-0.6	-0.1
N#Cc1c(-c2ccco2)cc(C2CC2)nc1N	3.0	/	-4.7	1.1
COc1ccc(/C=N/NC(=O)c2cc3c(OC)ccc(OC)c3[nH]2)cc1O	8.2	+	1.3	3.7
CCOC(=O)N(C)[C@H]1C[C@H]2c3cc(-c4ccccc4C)ccc3CCN2C[C@H]1[C@H](C)O	/	/	0.4	/
CCOC(=O)CC(=O)CSc1ccc2nnc(-c3ccc(F)cc3)n2n1	-4.2	+	3.2	1.9
COc1ccc(-c2n[nH]c(C(F)(F)F)c2-c2cc3ccccc3o2)c(O)c1	4.3	+	-2.3	6.1
CN1CCn2cnc(C(=O)Nc3ccc(CNC(=O)OC(C)(C)C)cc3)c2C1=O	/	i	0.2	/
O=C(Nc1nc2cc3c(cc2s1)OCCO3)c1ccco1	-2.0	+	1.0	3.2
O=c1c2cc3cc(Cl)ccc3nc2ncn1CCc1c[nH]c2ccccc12	/	/	-0.6	/
O=C(N/N=C/c1ccc(F)cc1)c1cc(-c2ccco2)nc2ccccc12	4.3	+	-51.7	3.7
SMILES	proCasp7 act	Neddyl block	KLK7 zymogen act	procasp3 activ
CCOc1ccc(-n2c(SCC(=O)Nc3ccc4cn[nH]c4c3)nnc2-c2ccncc2)cc1	/	/	0.3	/
Cc1cccn2c(=O)c3cc(C(=O)NCCc4ccccc4)c(=N)n(CC4CCCO4)c3nc12 (stereo not given)	-3.4	/	-3.6	-2.8
COc1cccc(-c2ccc3c(N)c(C(=O)NC4CC4)sc3n2)c1	-19.2	+	-1.9	-17.9
COC(=O)C1=C(C)N(Cc2ccc(C(F)(F)F)cc2)C(=NCc2ccccc2C(F)(F)F)NC1c1cccc(Cl)c1 (stereo not given)	/	/	-0.4	/
CCOc1ccc2oc(C(=O)NCc3ccccc3CN3CCCC3)c(C)c2c1	2.3	+	-2.9	4.4
CC(CCN1CCC(C(O)(c2ccccc2)c2ccccc2)CC1)Oc1ccccc1C#N (stereo not given)	/	/	-0.1	/
O=C(Nc1c(C(=O)O)[nH]c2ccc(F)cc12)c1cccc(C(F)(F)F)c1	-3.6	i	0.1	14.0
Cc1ccc(O)c(C(=O)c2cc(C#N)c(=O)n(-c3nccs3)c2)c1	-9.6	i	17.2*	-1.4
O=C(O[C@@H]1OC2COC(=O)c3cc(O)c(O)c(O)c3-c3c(cc(O)c(O)c3O)C(=O)O[C@@H]([C@H]1O)[C@@H]2O)c1cc(O)c(O)c(O)c1	-30.1	+	/	-30.5
Cc1ccc(C(=O)N/C(=C\c2ccc(-c3ccc(Br)cc3)o2)C(=O)NCCCN(C)C)cc1	1.3	+	-5.2	4.2
N#C/C(=C\c1ccc2c(c1)OCO2)C(N)=S	-24.6	i	1.2	-14.5
COCCNc1nc(-c2ccc(Cl)cc2C)c2sccc2n1	/	/	-3.1	/
O=C(NCc1ccco1)C1CCCN(S(=O)(=O)c2cccs2)C1 (stereo not given)	/	/	0.4	/
CCOC(=O)c1c[nH]n(-c2ccccc2)c1=O	2.6	i	-0.2	2.2
CN(C)C(CNC(=O)c1ccc2[nH]c(=O)c(=O)[nH]c2c1)c1ccco1 (stereo not given)	-15.4	+	7.1	4.8
O=C(NCCCn1ccnc1)c1ccc(N2CCCCC2)c([N+](=O)[O-])c1	2.1	i	0.7	-2.9
CCOC(=O)c1c(NC(=S)Nc2ccccc2)sc2c1CCN(CC)C2	-24.8	i	75.1*	-23.9
O=C(NCC(=O)N1CCCCCCC1)c1ccc(Cl)c(Cl)c1	/	i	0.5	/
CCOc1ccc(C(=O)COC(=O)c2nn(CC)c(=O)c3ccccc23)cc1	3.9	i	0.0	3.7
c1ccc2c(c1)ccc1nnc(-c3ccc4c(c3)OCO4)n12	13.1	+	0.3	-5.8
[O-][n+]1cccc2ncc3cscc3c21	7.1	i	-0.6	8.9
CN(c1ccccc1C(=O)O)S(=O)(=O)c1ccc2c3c(cccc13)C(=O)N2	7.9	i	-0.3	-4.0
Cc1cccc(-n2ncc3c2CCCC3NC(=O)C2=CC(=O)CC(C)(C)O2)c1C (stereo not given)	4.4	i	-0.5	7.9
Nc1ncnc2c1ncn2[C@@H]1O[C@H](C(=O)N[C@@H](CO)Cc2ccccc2)[C@@H](O)[C@H]1O	/	i	0.2	/
Cc1ccc(-c2cc(C(=O)NCCCN3CCOCC3)c3ccccc3n2)cc1	3.3	+	3.5	-3.6
SMILES	proCasp7 act	Neddyl block	KLK7 zymogen act	procasp3 activ
COc1ccc(Nc2nc(N3CCCCC3)nc3ccccc23)c(OC)c1	6.6	+	0.2	-1.1
Cc1cc(N)c2cc(NC(=O)/C=C/c3ccccc3Cl)ccc2n1	-1.6	+	/	5.0
Cc1oc2c(CN(C)C)c(O)ccc2c(=O)c1-c1cscn1	1.3	/	20.0*	-2.5
CCOC(=O)C1Nc2ccc(C(F)(F)F)cc2C2c3ccccc3CC12 (stereo not given)	-1.4	i	20.9*	-6.4
CCc1cc(=O)oc2cc(OS(C)(=O)=O)ccc12	9.4	+	-13.4	-3.7
NC(=O)c1ccc[n+]([C@H]2O[C@@H](COP(=O)([O-])OP(=O)(O)OC[C@H]3O[C@@H](n4cnc5c(N)ncnc54)[C@H](O)[C@@H]3O)[C@H](O)[C@@H]2O)c1	0.4	+	/	0.8
